Efflux pump mplx = inhibitors of Candida efflux pumps in yeast, primary screen, S. cerevisiae, Nile Red, multiplex; AID 485275, 2010; S. cerevisiae Candida pump triplex; inhibition, % at 10 µM; hit rate 0.44% among 330,000;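 active = plate passing quality check with inhibition over a set limit, or well fluorescence over plate mean plus 4 SD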;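 note: Nile Red retained in pooled yeast measured as flow cytometry median fluorescence; 0% = buffer negative control and 100% = Enniatin B positive control; higher means more Nile Red kept so more efflux inhibition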
Cneo AK release = Cryptococcus neoformans cell lysis inducers, primary screen, AK release luminescence, single concentration; C. neoformans lysis, adenylate kinase release luminescence, 4 h; normalised: neutral wells 0, clomiphene wells 100; lysis activity, % at 15 µM; hit rate 0.2% among 360,000; AID 651654, 2012;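 active = mean lysis activity across replicates of at least 80%, whatever share of replicates individually reach that level; inactive = mean lysis activity below 80%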
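Assay system: Cryptococcus neoformans yeast cells / Dosing: single-point compound dose / Timing: 4 h at 37 °C static, read 1 h later / Measured by: luminescence of released adenylate kinase using an AK detection reagent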
C2C12 statin = suppressors of statin myotoxicity in C2C12 myotubes, primary screen, cell-based, single point, plate reader | rescue of ATP level, % at 7.49 µM | C2C12 myotubes + simvastatin, ATP luminescence, 48 h; scaled: DMSO 0, geranylgeraniol control 100 | hit rate 0.78% among 330,000 | AID 602340, 2012;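 active = mean ATP rescue above about 67%, or every replicate alone reaching that limit, limit read from the data, passing the limit was not always enough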;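 note: myotubes were challenged with 10 µM simvastatin during compound exposure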
SUMO Mot1 rescue = yeast Mot1-301 growth rescue at high temperature, primary screen, SUMOylation pathway inhibitor project, S. cerevisiae, ATP luminescence, 38.5C; S. cerevisiae Mot1-301 growth rescue; percent above DMSO median, 100 means doubled; growth rescue, % at 18.8 µM; hit rate 1% among 320,000; AID 2716, 2010;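 active = every valid replicate shows activation above 250% relative to neutral control wells; inactive = the rest, any valid replicate at or below 250%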;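 note: OY570 slx delta 5 strain wells were the positive control but not used for scaling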
Cmpd fluor yeast = flagged as fluorescent in efflux inhibitor counter-screen | S. cerevisiae AD/pABC3, compound fluorescence, flow cytometry | hit rate 4% among 1,700 | fluorescence ratio to DMSO, % at 10 µM | AID 588517 | shares compounds with Efflux pump mplx;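 active = fluorescence ratio to DMSO above its plate's cutoff, the plate mean ratio plus 5 SD, cut at about 210% in these data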;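 note: unstained yeast with no Nile Red so the signal is compound autofluorescence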
Mdr1 pump inh = inhibitors of Candida albicans Mdr1 efflux, confirmation, flow cytometry, singleplex, Cherry Pick1 set; shares compounds with Efflux pump mplx; S. cerevisiae AD/CaMDR1, Nile Red efflux; inhibition, % at 10 µM; hit rate 1% among 1,700; AID 588518, 2011; in the data active = inhibition above about 26%;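 note: 0% = DMSO vehicle and 100% = reference inhibitor; higher means more Nile Red retained so more efflux inhibition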
Cdr2 pump inh = inhibitors of Candida albicans Cdr2 efflux pump, confirmation, S. cerevisiae AD/CaCDR2, flow cytometry, cherry pick 1, singleplex; Nile Red retention ratio vs DMSO, % at 10 µM; shares compounds with Efflux pump mplx; hit rate 4% among 1,700; Nile Red retention; in the data active = Nile Red retention ratio vs DMSO above about 190%;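 note: higher ratio means more blocking of Cdr2 efflux of the dye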
CaCdr1 efflux inh = inhibitors of Candida albicans Cdr1 efflux pump, confirmation, S. cerevisiae AD/CaCDR1, flow cytometry, cherry pick 1, singleplex; shares compounds with Efflux pump mplx; Nile Red efflux; inhibition, % at 10 µM; hit rate 1% among 1,700; AID 588522, 2011;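 active = inhibition above the screen-wide mean plus twice its standard deviation, cut at about 32% in these data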
* hit, by the source's call; nt = not tested or not shown; + = active, no number. Shown are actives, neighbours in structure and some others; about 1.8% of the full set was active somewhere.

SMILES	Efflux pump mplx	Cneo AK release	C2C12 statin	SUMO Mot1 rescue	Cmpd fluor yeast	Mdr1 pump inh	Cdr2 pump inh	CaCdr1 efflux inh
COc1ccc(CNC(=O)COC(=O)CCC2CCCCC2)cc1	0.8	0.6	3.1	-0.1	nt	nt	nt	nt
Cc1noc(C)c1C(=O)NNc1ccc(C(C)C)cc1	0.0	-2.0	nt	112.0	nt	nt	nt	nt
COC(=O)c1c(NC(=O)c2ccco2)sc2c1CCN(C(C)=O)C2	1.1*	3.1	-2.2	-5.3	96.6	0.0	106.0	-0.1
COc1ccc(C(=O)Nc2ccc(Br)cn2)cc1S(=O)(=O)N1CCOCC1	-0.1	-3.6	5.1	0.7	nt	nt	nt	nt
Cc1c(C(=O)O)oc2ccc(S(=O)(=O)NC3CCCCCCC3)cc12	1.0*	-2.0	nt	-18.7	100.3	-0.1	96.3	0.0
N#Cc1c(-c2ccc(Cl)cc2Cl)nc2n(c1=O)CCS2	0.1	7.4	-7.0	191.5	nt	nt	nt	nt
COc1ccccc1Nc1nc2nonc2nc1N1CCC(C)CC1	-0.2	nt	nt	10.8	nt	nt	nt	nt
CC1CCN(C(=O)c2ccc(S(=O)(=O)Cc3ccccc3F)c([N+](=O)[O-])c2)CC1	5.8*	nt	nt	32.3	111.2	-0.3	102.2	0.1
Cc1ccc(N2CCN(C3=NC(=O)C(Cc4ccccc4)S3)CC2)cc1 (centres undefined)	0.0	nt	nt	152.0	nt	nt	nt	nt
O=C(CSc1nc2c(sc3ccccc32)c(=O)n1CCc1ccccc1)NCc1ccco1	1.5*	-0.3	-13.6	46.9	95.0	-0.4	95.6	0.0
Cc1ccc(CN2CC(C(=O)Nc3ccc(S(=O)(=O)N4CCCCC4)cc3)CC2=O)cc1 (centres undefined)	16.2*	0.6	nt	-11.4	96.6	-0.2	110.3	0.1
CCC(C)[C@H](NC(=O)Nc1ccc2c(c1)OCCO2)C(=O)OC (some centres undefined)	0.1	nt	nt	170.3	nt	nt	nt	nt
CC(=O)n1nc(-c2ccccc2)nc1NCc1ccc(F)cc1	-0.1	-0.7	8.5	-17.3	nt	nt	nt	nt
COc1ccc(C(C)=O)cc1COC(=O)c1ccc2ccccc2n1	0.1	-0.2	18.2	342.1	nt	nt	nt	nt
Cc1cc(C2CC(=O)Nc3ccccc3S2)c(C)s1 (centres undefined)	0.0	nt	nt	13.6	97.0	-0.3	105.7	0.1
COc1ccc(CNC(=O)C(=O)NCC2OCCN2S(=O)(=O)c2ccc(OC)c(OC)c2)cc1 (centres undefined)	0.0	3.4	6.1	110.1	101.4	0.0	93.5	0.1
Cc1ccc(Cn2nnc3c(=O)[nH]c(C4CCN(S(=O)(=O)c5ccccc5)CC4)nc32)cc1	-0.2	nt	nt	7.2	102.2	-0.5	110.3	-0.1
O=C(Oc1ccc(/C=N/NC(=O)c2ccccn2)cc1)c1ccc(Br)cc1	7.2*	1.2	9.8	-5.9	101.1	-0.1	102.2	0.0
CCNc1nc(C23CC4CC(CC(C4)C2)C3)cs1	0.0	nt	nt	425.7	nt	nt	nt	nt
COc1ccc(-n2c(CN3CCN(Cc4ccccc4)CC3)nc3ccc([N+](=O)[O-])cc3c2=O)c(OC)c1	0.1	2.3	nt	58.1	nt	nt	nt	nt
COc1cc(C(=O)Nc2sc3c(c2C#N)CCN(C(C)=O)C3)cc(OC)c1OC	-0.1	0.0	11.4	6.0	nt	nt	nt	nt
Cc1ccc(-n2c(-c3ccc(Br)cc3)c[n+]3c2CCc2ccc4cccnc4c2-3)cc1	1.1*	-1.8	-78.1	19.1	106.8	0.1	+	-0.2
CN1CCN(C(=O)CSc2ccc(C(F)(F)F)cc2[N+](=O)[O-])CC1	13.8*	nt	nt	4.2	108.3	-0.3	120.1	0.0
CCC1Oc2ccccc2N(CC(=O)N2CCOCC2)C1=O (centres undefined)	0.3	0.4	9.3	-10.2	nt	nt	nt	nt
Cc1cc(C)c(OCC(=O)Nc2nc(-c3ccccn3)cs2)c(C)c1	0.6*	5.1	11.0	735.6	100.0	0.0	100.1	0.0
SMILES	Efflux pump mplx	Cneo AK release	C2C12 statin	SUMO Mot1 rescue	Cmpd fluor yeast	Mdr1 pump inh	Cdr2 pump inh	CaCdr1 efflux inh
COc1ccccc1NC(=O)N1CCN(S(C)(=O)=O)CC1	0.3	-0.2	4.1	-16.7	nt	nt	nt	nt
O=C1CCCC(=O)C1=C1SCCCS1	6.5*	-0.7	4.9	-14.6	91.0	0.0	96.0	0.1
Cc1cc(NC(=O)COc2cccc(Oc3ccccc3)c2)no1	0.2	-1.8	3.3	-10.1	nt	nt	nt	nt
CCN1C(=O)c2cccc3c(S(=O)(=O)NCc4ccccc4)ccc1c23	0.1	-2.0	6.8	-17.5	nt	nt	nt	nt
Cc1noc(C)c1NC(=O)Nc1cccc2c1O[C@@H](CN(C)S(=O)(=O)c1cn(C)cn1)[C@H](C)CN([C@@H](C)CO)C2=O	nt	-0.1	-4.6	nt	nt	nt	nt	nt
O=C(CN1C(=O)NC2(CCCC2)C1=O)Nc1cc(Cl)ccc1N1CCCCC1	-0.1	0.5	nt	-9.7	nt	nt	nt	nt
CCOC(=O)C1CCN(S(=O)(=O)c2ccc3c(c2)CCN3C(C)=O)CC1	0.3	1.5	4.0	-18.0	nt	nt	nt	nt
Cc1nn(CC(=O)NCc2cccs2)c(=O)c2nn(-c3ccccc3)c(C)c12	6.2*	-2.2	-0.1	-20.3	99.3	-0.2	89.0	0.0
FC(F)Sc1nnc(-c2cccs2)n1-c1ccccc1	-0.1	-4.8	31.7	-33.3	nt	nt	nt	nt
C=CCn1c(=S)[nH]c2scc(-c3ccc(C)o3)c2c1=O	-0.1	nt	nt	-38.7	nt	nt	nt	nt
Cc1cccc(C(=O)N2CCC(=O)N(C(COCc3cccc(C(F)(F)F)c3)Cc3ccccc3)CC2)c1 (centres undefined)	1.0*	9.9	-5.1	191.4	101.4	-0.1	97.7	0.0
CCc1noc(C)c1C(=O)N(C)CC(=O)Nc1ccccc1C(F)(F)F	-0.1	4.5	nt	6.2	nt	nt	nt	nt
CC(=O)Nc1cccc(NC(=O)c2cc(-c3cccnc3)nc3ccc(Br)cc23)c1	0.2	3.7	-17.6	-4.3	nt	nt	nt	nt
NC(=O)C1c2ccccc2Oc2ccccc21	4.9*	-1.4	9.5	4.0	98.9	-0.4	100.1	-0.1
Cc1c(NC(=O)CSc2nnc(-c3ccco3)n2-c2ccccc2)c(=O)n(-c2ccccc2)n1C	-0.1	0.2	-3.7	6.6	nt	nt	nt	nt
CCOC(=O)C1NN=C(C(=O)c2ccccc2)C1c1ccc(OC)cc1 (centres undefined)	1.4*	nt	nt	1.9	100.3	-0.3	111.6	0.0
O=C(Oc1ccc(/C=N/NC(=O)c2ccccn2)cc1)c1cccc(Br)c1	0.1	0.0	9.1	-2.9	nt	nt	nt	nt
COCC(=O)NC1CC2CCCC(C1)N2Cc1ccccc1 (centres undefined)	0.1	nt	-7.4	32.2	nt	nt	nt	nt

Screening data (PubChem)
